In ChEMBL document CHEMBL3627671, “Novel derivatives of nitro-substituted salicylic acids: Synthesis, antimicrobial activity and cytotoxicity” (Bioorg Med Chem, 2015):
In brackets after ≈: the same amount, converted by molar mass.

What was measured:
Format in all cases: functional
Mycobacterium kansasii [1] = assay: Antimycobacterial activity against Mycobacterium kansasii 6509/96 after 7 days; conditions: 6509/96, 168 h
Outline: (§1)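 Šula's semisynthetic medium micromethod at 37 °C, read after 7, 14 and 21 days. The 1.0 McFarland suspension was diluted 10^-4. MIC determined. 6509/96 is a clinical isolate.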

Aspergillus fumigatus [2] = assay: Antifungal activity against Aspergillus fumigatus 231 after 48 hrs by microdilution broth method; conditions: Aspergillus fumigatus, 231, 48 h
Outline: (§2)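 CLSI M27-A3 broth microdilution in RPMI 1640 with glutamine, buffered to pH 7.0 with MOPS; DMSO diluent. Yeast inoculum 5 × 10^3 ± 0.2 CFU/mL. Moulds grown on Sabouraud agar 3–10 days before spore harvest, final inoculum 0.5-5 × 10^4 CFU/mL, checked in a Bürker chamber. Incubated dark, humid, 35 °C, read at 24 and 48 h visually and at 540 nm. MIC taken as ≥80% (yeasts) or ≥50% (filamentous) growth reduction versus control.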

Staphylococcus aureus [3] = assay: Antibacterial activity against methicillin-resistant Staphylococcus aureus H 5996/08 after 24 hrs by microdilution broth method; conditions: H 5996/08, 24 h
Klebsiella pneumoniae [4] = assay: Antibacterial activity against ESBL-positive Klebsiella pneumoniae J 14368/08 after 24 hrs by microdilution broth method; conditions: J 14368/08, 24 h
Outline: (§3)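 Mueller-Hinton broth microdilution (modified M07-A07), pH 7.4 (±0.2). Compounds dissolved in DMSO, tested at final 500 to 0.49 µmol/L. Inoculum in sterile water matched to 0.5 McFarland. Incubated in the dark, humid atmosphere, 35 °C, read at 24 and 48 h visually and at 540 nm. MIC taken as ≥95% growth reduction (IC95) versus control.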

Lichtheimia corymbifera [5] = assay: Antifungal activity against Absidia corymbifera 272 after 24 hrs by microdilution broth method; conditions: Lichtheimia corymbifera, 272, 24 h; outline: as §2
[6] = tested on: Mycobacterium tuberculosis; assay: Antimycobacterial activity against Mycobacterium tuberculosis H37Rv 331/88 after 21 days; conditions: H37Rv 331/88, 504 h
Mycobacterium kansasii [7] = assay: Antimycobacterial activity against Mycobacterium kansasii 6509/96 after 21 days; conditions: 6509/96, 504 h; outline: as §1
[8] = tested on: Mycobacterium tuberculosis; assay: Antimycobacterial activity against Mycobacterium tuberculosis H37Rv 331/88 after 14 days; conditions: H37Rv 331/88, 336 h
Trichosporon asahii [9] = assay: Antifungal activity against Trichosporon asahii 1188 after 24 hrs by microdilution broth method; conditions: Trichosporon asahii, 1188, 24 h; outline: as §2
Staphylococcus aureus [10] = assay: Antibacterial activity against Staphylococcus aureus CCM 4516/08 after 24 hrs by microdilution broth method; conditions: CCM 4516/08, 24 h
Pseudomonas aeruginosa [11] = assay: Antibacterial activity against Pseudomonas aeruginosa CCM 1961 after 24 hrs by microdilution broth method; conditions: CCM 1961, 24 h; outline: as §3
Klebsiella pneumoniae [12] = assay: Antibacterial activity against Klebsiella pneumoniae D 11750/08 after 48 hrs by microdilution broth method; conditions: D 11750/08, 48 h; outline: as §3
Mycobacterium avium [13] = assay: Antimycobacterial activity against Mycobacterium avium 330/80 after 14 days; conditions: 330/80, 336 h
Pseudomonas aeruginosa [14] = assay: Antibacterial activity against Pseudomonas aeruginosa CCM 1961 after 48 hrs by microdilution broth method; conditions: CCM 1961, 48 h; outline: as §3
Candida tropicalis [15] = assay: Antifungal activity against Candida tropicalis 156 after 48 hrs by microdilution broth method; conditions: Candida tropicalis, 156, 48 h; outline: as §2
Enterococcus sp. [16] = assay: Antibacterial activity against Enterococcus sp. J 14365/08 after 48 hrs by microdilution broth method; conditions: J 14365/08, 48 h; outline: as §3
Candida albicans [17] = assay: Antifungal activity against Candida albicans ATCC 44859 after 48 hrs by microdilution broth method; conditions: ATCC 44859, 48 h; outline: as §2
Pichia kudriavzevii [18] = assay: Antifungal activity against Candida krusei E28 after 48 hrs by microdilution broth method; conditions: E28, 48 h; outline: as §2
[19] = tested on: Trichophyton mentagrophytes; assay: Antifungal activity against Trichophyton mentagrophytes 445 after 48 hrs by microdilution broth method; conditions: Trichophyton mentagrophytes, 445, 48 h
Staphylococcus aureus [20] = assay: Antibacterial activity against Staphylococcus aureus CCM 4516/08 after 48 hrs by microdilution broth method; conditions: CCM 4516/08, 48 h
Mycobacterium kansasii [21] = assay: Antimycobacterial activity against Mycobacterium kansasii 235/80 after 7 days; conditions: 235/80, 168 h; outline: as §1
Candida tropicalis [22] = assay: Antifungal activity against Candida tropicalis 156 after 24 hrs by microdilution broth method; conditions: Candida tropicalis, 156, 24 h; outline: as §2
Lichtheimia corymbifera [23] = assay: Antifungal activity against Absidia corymbifera 272 after 48 hrs by microdilution broth method; conditions: Lichtheimia corymbifera, 272, 48 h; outline: as §2
Klebsiella pneumoniae [24] = assay: Antibacterial activity against ESBL-positive Klebsiella pneumoniae J 14368/08 after 48 hrs by microdilution broth method; conditions: J 14368/08, 48 h; outline: as §3
Nakaseomyces glabratus [25] = assay: Antifungal activity against Candida glabrata 20/I after 48 hrs by microdilution broth method; outline: as §2
Escherichia coli [26] = assay: Antibacterial activity against Escherichia coli CCM4517 after 48 hrs by microdilution broth method; conditions: CCM4517, 48 h; outline: as §3
Aspergillus fumigatus [27] = assay: Antifungal activity against Aspergillus fumigatus 231 after 24 hrs by microdilution broth method; conditions: Aspergillus fumigatus, 231, 24 h; outline: as §2
Nakaseomyces glabratus [28] = assay: Antifungal activity against Candida glabrata 20/I after 24 hrs by microdilution broth method; outline: as §2
Mycobacterium kansasii [29] = assay: Antimycobacterial activity against Mycobacterium kansasii 235/80 after 14 days; conditions: 235/80, 336 h; outline: as §1
Escherichia coli [30] = assay: Antibacterial activity against Escherichia coli CCM4517 after 24 hrs by microdilution broth method; conditions: CCM4517, 24 h; outline: as §3
[31] = tested on: Staphylococcus epidermidis; assay: Antibacterial activity against Staphylococcus epidermidis H 6966/08 after 48 hrs by microdilution broth method; conditions: H 6966/08, 48 h; outline: as §3
Mycobacterium avium [32] = assay: Antimycobacterial activity against Mycobacterium avium 330/80 after 21 days; conditions: 330/80, 504 h
[33] = tested on: Trichophyton mentagrophytes; assay: Antifungal activity against Trichophyton mentagrophytes 445 after 24 hrs by microdilution broth method; conditions: Trichophyton mentagrophytes, 445, 24 h
Enterococcus sp. [34] = assay: Antibacterial activity against Enterococcus sp. J 14365/08 after 24 hrs by microdilution broth method; conditions: J 14365/08, 24 h; outline: as §3
Trichosporon asahii [35] = assay: Antifungal activity against Trichosporon asahii 1188 after 48 hrs by microdilution broth method; conditions: Trichosporon asahii, 1188, 48 h; outline: as §2
Pichia kudriavzevii [36] = assay: Antifungal activity against Candida krusei E28 after 24 hrs by microdilution broth method; conditions: E28, 24 h; outline: as §2
Klebsiella pneumoniae [37] = assay: Antibacterial activity against Klebsiella pneumoniae D 11750/08 after 24 hrs by microdilution broth method; conditions: D 11750/08, 24 h; outline: as §3
Mycobacterium kansasii [38] = assay: Antimycobacterial activity against Mycobacterium kansasii 235/80 after 21 days; conditions: 235/80, 504 h; outline: as §1
Mycobacterium kansasii [39] = assay: Antimycobacterial activity against Mycobacterium kansasii 6509/96 after 14 days; conditions: 6509/96, 336 h; outline: as §1
Candida albicans [40] = assay: Antifungal activity against Candida albicans ATCC 44859 after 24 hrs by microdilution broth method; conditions: ATCC 44859, 24 h; outline: as §2
[41] = tested on: Staphylococcus epidermidis; assay: Antibacterial activity against Staphylococcus epidermidis H 6966/08 after 24 hrs by microdilution broth method; conditions: H 6966/08, 24 h; outline: as §3
Staphylococcus aureus [42] = assay: Antibacterial activity against methicillin-resistant Staphylococcus aureus H 5996/08 after 48 hrs by microdilution broth method; conditions: H 5996/08, 48 h

For `O=C(Nc1cccc([N+](=O)[O-])c1)c1ccc([N+](=O)[O-])cc1O`, the MIC (Mycobacterium kansasii [1]) was 32 µM (≈ 9.7 µg/mL), the MIC (Aspergillus fumigatus [2]) was greater than 250 µM and the MIC (Staphylococcus aureus [3]) was 125 µM (≈ 37.9 µg/mL). For the same compound, the MIC (Klebsiella pneumoniae [4]) was greater than 250 µM, the MIC (Lichtheimia corymbifera [5]) was greater than 250 µM and the MIC [6] was 32 µM (≈ 9.7 µg/mL). For the same compound, the MIC (Mycobacterium kansasii [7]) was 32 µM (≈ 9.7 µg/mL), the MIC [8] was 32 µM (≈ 9.7 µg/mL) and the MIC (Trichosporon asahii [9]) was greater than 250 µM. The MIC (Staphylococcus aureus [10]) was 62.5 µM (≈ 19 µg/mL), the MIC (Pseudomonas aeruginosa [11]) was greater than 250 µM and the MIC (Klebsiella pneumoniae [12]) was greater than 250 µM. The MIC (Mycobacterium avium [13]) was 125 µM (≈ 37.9 µg/mL), the MIC (Pseudomonas aeruginosa [14]) was greater than 250 µM and the MIC (Candida tropicalis [15]) was greater than 250 µM. The MIC (Enterococcus sp. [16]) was greater than 250 µM, the MIC (Candida albicans [17]) was greater than 250 µM and the MIC (Pichia kudriavzevii [18]) was greater than 250 µM. The MIC [19] was greater than 250 µM, the MIC (Staphylococcus aureus [20]) was 62.5 µM (≈ 19 µg/mL) and the MIC (Mycobacterium kansasii [21]) was 32 µM (≈ 9.7 µg/mL). The MIC (Candida tropicalis [22]) was greater than 250 µM, the MIC (Lichtheimia corymbifera [23]) was greater than 250 µM and the MIC (Klebsiella pneumoniae [24]) was greater than 250 µM. For the same compound, the MIC (Nakaseomyces glabratus [25]) was greater than 250 µM, the MIC (Escherichia coli [26]) was greater than 250 µM and the MIC (Aspergillus fumigatus [27]) was greater than 250 µM. The MIC (Nakaseomyces glabratus [28]) was greater than 250 µM, the MIC (Mycobacterium kansasii [29]) was 32 µM (≈ 9.7 µg/mL) and the MIC (Escherichia coli [30]) was greater than 250 µM. The MIC [31] was 62.5 µM (≈ 19 µg/mL), the MIC (Mycobacterium avium [32]) was 125 µM (≈ 37.9 µg/mL) and the MIC [33] was greater than 250 µM. It also gave an MIC (Enterococcus sp. [34]) greater than 250 µM, an MIC (Trichosporon asahii [35]) greater than 250 µM and an MIC (Pichia kudriavzevii [36]) greater than 250 µM. It also gave an MIC (Klebsiella pneumoniae [37]) greater than 250 µM, an MIC (Mycobacterium kansasii [38]) of 62.5 µM (≈ 19 µg/mL) and an MIC (Mycobacterium kansasii [39]) of 32 µM (≈ 9.7 µg/mL). The MIC (Candida albicans [40]) was greater than 250 µM, the MIC [41] was 31.2 µM (≈ 9.48 µg/mL) and the MIC (Staphylococcus aureus [42]) was 125 µM (≈ 37.9 µg/mL).
For `O=C(Nc1cccc(Cl)c1)c1ccc([N+](=O)[O-])cc1O`, the MIC (Mycobacterium kansasii [1]) was 16 µM (≈ 4.68 µg/mL), the MIC (Aspergillus fumigatus [2]) was 125 µM (≈ 36.6 µg/mL) and the MIC (Staphylococcus aureus [3]) was 7.81 µM (≈ 2.29 µg/mL). The MIC (Klebsiella pneumoniae [4]) was greater than 500 µM, the MIC (Lichtheimia corymbifera [5]) was 62.5 µM (≈ 18.3 µg/mL) and the MIC [6] was 16 µM (≈ 4.68 µg/mL). For the same compound, the MIC (Mycobacterium kansasii [7]) was 16 µM (≈ 4.68 µg/mL), the MIC [8] was 8 µM (≈ 2.34 µg/mL) and the MIC (Trichosporon asahii [9]) was 62.5 µM (≈ 18.3 µg/mL). The MIC (Staphylococcus aureus [10]) was 7.81 µM (≈ 2.29 µg/mL), the MIC (Pseudomonas aeruginosa [11]) was greater than 500 µM and the MIC (Klebsiella pneumoniae [12]) was greater than 500 µM. It also gave an MIC (Mycobacterium avium [13]) of 32 µM (≈ 9.37 µg/mL), an MIC (Pseudomonas aeruginosa [14]) greater than 500 µM and an MIC (Candida tropicalis [15]) greater than 500 µM. For the same compound, the MIC (Enterococcus sp. [16]) was greater than 500 µM, the MIC (Candida albicans [17]) was greater than 500 µM and the MIC (Pichia kudriavzevii [18]) was 125 µM (≈ 36.6 µg/mL). The MIC [19] was 62.5 µM (≈ 18.3 µg/mL), the MIC (Staphylococcus aureus [20]) was 15.6 µM (≈ 4.57 µg/mL) and the MIC (Mycobacterium kansasii [21]) was 8 µM (≈ 2.34 µg/mL). For the same compound, the MIC (Candida tropicalis [22]) was greater than 500 µM, the MIC (Lichtheimia corymbifera [23]) was 250 µM (≈ 73.2 µg/mL) and the MIC (Klebsiella pneumoniae [24]) was greater than 500 µM. It also gave an MIC (Nakaseomyces glabratus [25]) greater than 500 µM, an MIC (Escherichia coli [26]) greater than 500 µM and an MIC (Aspergillus fumigatus [27]) of 62.5 µM (≈ 18.3 µg/mL). It also gave an MIC (Nakaseomyces glabratus [28]) greater than 500 µM, an MIC (Mycobacterium kansasii [29]) of 16 µM (≈ 4.68 µg/mL) and an MIC (Escherichia coli [30]) greater than 500 µM. It also gave an MIC [31] of 15.6 µM (≈ 4.57 µg/mL), an MIC (Mycobacterium avium [32]) of 62.5 µM (≈ 18.3 µg/mL) and an MIC [33] of 62.5 µM (≈ 18.3 µg/mL). It also gave an MIC (Enterococcus sp. [34]) of 500 µM (≈ 146 µg/mL), an MIC (Trichosporon asahii [35]) of 125 µM (≈ 36.6 µg/mL) and an MIC (Pichia kudriavzevii [36]) of 62.5 µM (≈ 18.3 µg/mL). The MIC (Klebsiella pneumoniae [37]) was greater than 500 µM, the MIC (Mycobacterium kansasii [38]) was 16 µM (≈ 4.68 µg/mL) and the MIC (Mycobacterium kansasii [39]) was 16 µM (≈ 4.68 µg/mL). For the same compound, the MIC (Candida albicans [40]) was greater than 500 µM, the MIC [41] was 7.81 µM (≈ 2.29 µg/mL) and the MIC (Staphylococcus aureus [42]) was 15.6 µM (≈ 4.57 µg/mL).
